Measured values from ChEMBL document CHEMBL1138555, “N-acylated and N,N'-diacylated imidazolidine-2-thione derivatives and N,N'-diacylated tetrahydropyrimidine-2(1H)-thione analogues: synthesis and antiproliferative activity” (Eur J Med Chem, 2009).
Active and inactive are the calls of the source. The rule behind the calls is not given here.

Columns and labels:
NCI-H23 = test: Growth inhibition of human NCI-H23 cells after 48 hrs by sulforhodamine B assay; assay type: functional; details: NCI-H23, 48 h
In short: (§1)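 NCI screen panel. Five 10-fold concentrations from 10^-4 to 10^-8 M. Exposure for the last 48 h of a 72 h incubation. Growth estimated by sulforhodamine B protein assay. GI50 is the concentration giving 50% growth inhibition. Where that level was not reached or was exceeded, the value is given as above or below the highest or lowest concentration tested.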

UACC-62 = test: Growth inhibition of human UACC62 cells after 48 hrs by sulforhodamine B assay; assay type: functional; details: UACC-62, 48 h
In short: (§2)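 NCI in vitro panel screen. Compounds tested at five 10-fold dilutions, 10^-4 to 10^-8 M. Cells in 96-well plates were exposed for the last 48 h of a 72 h incubation. Viability/growth was read by sulforhodamine B protein assay. GI50 is the concentration giving 50% growth inhibition. Values beyond the tested range are reported as greater or less than the maximum or minimum concentration.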

NCI-H460 = test: Growth inhibition of human NCI-H460 cells after 48 hrs by sulforhodamine B assay; assay type: functional; details: NCI-H460, 48 h; in short: as §1
M14 = test: Growth inhibition of human M14 cells after 48 hrs by sulforhodamine B assay; assay type: functional; details: M14, 48 h; in short: as §1
SNB-19 = test: Growth inhibition of human SNB19 cells after 48 hrs by sulforhodamine B assay; assay type: functional; details: SNB-19, 48 h; in short: as §2
Malme-3M = test: Growth inhibition of human MALME-3M cells after 48 hrs by sulforhodamine B assay; assay type: functional; in short: as §1
BT-549 = test: Growth inhibition of human BT549 cells after 48 hrs by sulforhodamine B assay; assay type: functional; details: BT-549, 48 h; in short: as §1
HT-29 = test: Growth inhibition of human HT-29 cells after 48 hrs by sulforhodamine B assay; assay type: functional; details: HT-29, 48 h; in short: as §1
SK-OV-3 = test: Growth inhibition of human SKOV3 cells after 48 hrs by sulforhodamine B assay; assay type: functional; details: SK-OV-3, 48 h; in short: as §1
HOP-62 = test: Growth inhibition of human HOP62 cells after 48 hrs by sulforhodamine B assay; assay type: functional; details: HOP-62, 48 h; in short: as §1
LOX IMVI = test: Growth inhibition of human LOXIMVI cells after 48 hrs by sulforhodamine B assay; assay type: functional; in short: as §1
786-0 = test: Growth inhibition of human 786-0 cells after 48 hrs by sulforhodamine B assay; assay type: functional; details: 786-0, 48 h; in short: as §1
MCF7 = test: Growth inhibition of human MCF7 cells after 48 hrs by sulforhodamine B assay; assay type: functional; details: MCF7, 48 h; in short: as §1
NCI-H322M = test: Growth inhibition of human NCI-H322M cells after 48 hrs by sulforhodamine B assay; assay type: functional; in short: as §1
CCRF-CEM = test: Growth inhibition of human CCRF-CEM cells after 48 hrs by sulforhodamine B assay; assay type: functional; in short: as §1
EKVX = test: Growth inhibition of human EKVX cells after 48 hrs by sulforhodamine B assay; assay type: functional; in short: as §1
[1] = Growth inhibition of human […] cells after 48 hrs by sulforhodamine B assay; assay type: functional; in short: as §1
HOP-92 = test: Growth inhibition of human HOP92 cells after 48 hrs by sulforhodamine B assay; assay type: functional; details: HOP-92, 48 h; in short: as §1
SF-268 = test: Growth inhibition of human SF268 cells after 48 hrs by sulforhodamine B assay; assay type: functional; details: SF-268, 48 h; in short: as §1
NCI-H522 = test: Growth inhibition of human NCI-H522 cells after 48 hrs by sulforhodamine B assay; assay type: functional; details: NCI-H522, 48 h; in short: as §1
TK-10 = test: Growth inhibition of human TK10 cells after 48 hrs by sulforhodamine B assay; assay type: functional; details: TK-10, 48 h; in short: as §2
MDA-MB-231 = test: Growth inhibition of human MDA-MB-231 cells after 48 hrs by sulforhodamine B assay; assay type: functional; details: MDA-MB-231, 48 h; in short: as §1
IGROV-1 = test: Growth inhibition of human IGROV1 cells after 48 hrs by sulforhodamine B assay; assay type: functional; details: IGROV-1, 48 h; in short: as §1
HL-60(TB) = test: Growth inhibition of human HL-60(TB) cells after 48 hrs by sulforhodamine B assay; assay type: functional; details: HL-60, 48 h
In short: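 NCI 60-cell-line screen protocol: cells exposed to compound at five 10-fold dilutions from 10^-4 to 10^-8 M for the last 48 h of a 72 h incubation. Sulforhodamine B protein assay estimated viability/growth. GI50 (50% growth inhibition) derived; where not reached or exceeded, reported as greater or less than the highest or lowest concentration tested.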

OVCAR-4 = test: Growth inhibition of human OVCAR4 cells after 48 hrs by sulforhodamine B assay; assay type: functional; details: OVCAR-4, 48 h; in short: as §1
SK-MEL-2 = test: Growth inhibition of human SK-MEL-2 cells after 48 hrs by sulforhodamine B assay; assay type: functional; details: SK-MEL-2, 48 h; in short: as §1
CAKI-1 = test: Growth inhibition of human Caki1 cells after 48 hrs by sulforhodamine B assay; assay type: functional; details: CAKI-1, 48 h; in short: as §1
A549 = test: Growth inhibition of human A549 cells after 48 hrs by sulforhodamine B assay; assay type: functional; details: A549, 48 h; in short: as §1
HCT-116 = test: Growth inhibition of human HCT116 cells after 48 hrs by sulforhodamine B assay; assay type: functional; details: HCT-116, 48 h; in short: as §1
MDA-MB-435 = test: Growth inhibition of human MDA-MB-435 cells after 48 hrs by sulforhodamine B assay; assay type: functional; details: MDA-MB-435, 48 h; in short: as §1
SW-620 = test: Growth inhibition of human SW620 cells after 48 hrs by sulforhodamine B assay; assay type: functional; details: SW-620, 48 h; in short: as §2
SK-MEL-28 = test: Growth inhibition of human SK-MEL-28 cells after 48 hrs by sulforhodamine B assay; assay type: functional; details: SK-MEL-28, 48 h; in short: as §1
SN12C = test: Growth inhibition of human SN12C cells after 48 hrs by sulforhodamine B assay; assay type: functional; in short: as §2
ACHN = test: Growth inhibition of human ACHN cells after 48 hrs by sulforhodamine B assay; assay type: functional; in short: as §1
U-251 = test: Growth inhibition of human U251 cells after 48 hrs by sulforhodamine B assay; assay type: functional; details: U-251, 48 h; in short: as §2
UO-31 = test: Growth inhibition of human UO31 cells after 48 hrs by sulforhodamine B assay; assay type: functional; details: UO-31, 48 h; in short: as §2
RXF 393 = test: Growth inhibition of human RXF393 cells after 48 hrs by sulforhodamine B assay; assay type: functional; details: RXF 393, 48 h; in short: as §1
DU-145 = test: Growth inhibition of human DU145 cells after 48 hrs by sulforhodamine B assay; assay type: functional; details: DU-145, 48 h; in short: as §1
HCT-15 = test: Growth inhibition of human HCT15 cells after 48 hrs by sulforhodamine B assay; assay type: functional; details: HCT-15, 48 h; in short: as §1
K562 = test: Growth inhibition of human K562 cells after 48 hrs by sulforhodamine B assay; assay type: functional; details: K562, 48 h; in short: as §1
MOLT-4 = test: Growth inhibition of human MOLT4 cells after 48 hrs by sulforhodamine B assay; assay type: functional; details: MOLT-4, 48 h; in short: as §1
SR = test: Growth inhibition of human SR cells after 48 hrs by sulforhodamine B assay; assay type: functional; in short: as §2
KM12 = test: Growth inhibition of human KM12 cells after 48 hrs by sulforhodamine B assay; assay type: functional; details: KM12, 48 h; in short: as §1
OVCAR-3 = test: Growth inhibition of human OVCAR-3 cells after 48 hrs by sulforhodamine B assay; assay type: functional; details: OVCAR-3, 48 h; in short: as §1
UACC-257 = test: Growth inhibition of human UACC257 cells after 48 hrs by sulforhodamine B assay; assay type: functional; details: UACC-257, 48 h; in short: as §2
SK-MEL-5 = test: Growth inhibition of human SK-MEL-5 cells after 48 hrs by sulforhodamine B assay; assay type: functional; details: SK-MEL-5, 48 h; in short: as §1
MT4 = test: Antiproliferative activity against human MT4 cells assessed as reduction of growth by MTT assay; assay type: functional, cell-based
In short: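 MT-4 lymphoblastoid T cells (ATCC) in RPMI 1640 with 10% FCS, penicillin/streptomycin, checked for mycoplasma. 1 × 10⁴ mock-infected cells per well with serial dilutions from a 100 mM DMSO stock. Incubated 4 days at 37 °C, viable cells counted by MTT. IC50 versus untreated controls by linear regression. Mean of three separate experiments.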

NCI/ADR-RES = test: Growth inhibition of human NCI/ADR-RES cells after 48 hrs by sulforhodamine B assay; assay type: functional; in short: as §1
OVCAR-8 = test: Growth inhibition of human OVCAR8 cells after 48 hrs by sulforhodamine B assay; assay type: functional; details: OVCAR-8, 48 h; in short: as §1
COLO 205 = test: Growth inhibition of human COLO205 cells after 48 hrs by sulforhodamine B assay; assay type: functional; details: COLO 205, 48 h; in short: as §1
SF-295 = test: Growth inhibition of human SF295 cells after 48 hrs by sulforhodamine B assay; assay type: functional; details: SF-295, 48 h; in short: as §1
PC-3 = test: Growth inhibition of human PC3 cells after 48 hrs by sulforhodamine B assay; assay type: functional; details: PC-3, 48 h; in short: as §1
[2] = system: Human immunodeficiency virus 1; test: Antiviral activity against HIV1 in human MT4 cells assessed as prevention of virus-induced cytopathogenicity; assay type: functional, organism-based
In short: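 MT-4 cells, 1 × 10⁴ per well, with serial compound dilutions from a 100 mM DMSO stock. Infected with HIV-1 at 100 CCID50. Four-day incubation at 37 °C, then viable cells measured by MTT. Read-out is inhibition of virus-induced cytopathogenicity, assessed at non-cytotoxic concentrations.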

N#C/C(=C\N1CCN(C(=O)c2ccco2)C1=S)C(=O)Nc1ccc(Cl)cc1
GI50 (NCI-H23): 12.3 µM
GI50 (UACC-62): 16.9 µM
GI50 (NCI-H460): 19.9 µM
GI50 (M14): 14.2 µM
GI50 (SNB-19): 27.6 µM
GI50 (Malme-3M): 21.4 µM
GI50 (BT-549): 8.6 µM
GI50 (HT-29): 21.4 µM
GI50 (SK-OV-3): 41.2 µM
GI50 (HOP-62): 25.7 µM
GI50 (LOX IMVI): 16.7 µM
GI50 (786-0): 17.4 µM
GI50 (MCF7): 21 µM
GI50 (NCI-H322M): 28.6 µM
GI50 (CCRF-CEM): 22.5 µM
GI50 (EKVX): 0.01 µM
GI50 [1]: 10.5 µM
GI50 (HOP-92): 21.5 µM
GI50 (SF-268): 17.8 µM
GI50 (NCI-H522): 16.7 µM
GI50 (TK-10): 19.4 µM
GI50 (MDA-MB-231): 18.4 µM
GI50 (IGROV-1): 25.3 µM
GI50 (HL-60(TB)): 10.5 µM
GI50 (OVCAR-4): 25.2 µM
GI50 (SK-MEL-2): 16.7 µM
GI50 (CAKI-1): 13.2 µM
GI50 (A549): 25.8 µM
GI50 (HCT-116): 15.2 µM
GI50 (MDA-MB-435): 15.2 µM
GI50 (SW-620): 17.3 µM
GI50 (SK-MEL-28): 18.7 µM
GI50 (SN12C): 11.8 µM
GI50 (ACHN): 15.3 µM
GI50 (U-251): 17.3 µM
GI50 (UO-31): 12 µM
GI50 (RXF 393): 13.1 µM
GI50 (DU-145): 15.9 µM
GI50 (HCT-15): 21.3 µM
GI50 (K562): 16.1 µM
GI50 (MOLT-4): 17.7 µM
GI50 (SR): 1.6 µM
GI50 (KM12): 16.3 µM
GI50 (OVCAR-3): 15.5 µM
GI50 (UACC-257): 16.5 µM
GI50 (SK-MEL-5): 11.2 µM
IC50 (MT4): 6.5 µM
GI50 (NCI/ADR-RES): 28.1 µM
GI50 (OVCAR-8): 20.6 µM
GI50 (COLO 205): 25.6 µM
GI50 (SF-295): 20.2 µM
GI50 (PC-3): 18.9 µM

CC(=O)C(=CN1CCNC1=S)C(C)=O
Activity [2]: inactive
